iPSC survival up: enhancers of single-cell hiPSC survival, primary screen, ATPlite luminescence. AID 602274, 2012. actives 0.044% (n = 360,000). survival enhancement, % at 20 µM. 100% = ROCK inhibitor wells, 0% = DMSO; in the data active = survival enhancement above about 18%;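 note: cells exposed to compounds for 16 hours before the ATP read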
UPR XBP1 act: activators of adaptive XBP1 UPR arm, primary screen, cell-based, CHO-XBP1 luciferase reporter, luminescence, uHTS | IRE1-XBP1 UPR activation; percent of tunicamycin response, DMSO as zero | activation, % at 20 µM | actives 0.33% (n = 330,000);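 active = versus positive control, 20 µM dose yields 30% or more activation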
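Material: CHO cell line with stable XBP1 luciferase reporter; schedule: 16-18 h cell attachment at 37 °C, then 6 h compound exposure; signal: glow luminescence from Steady-Glo reagent; medium: serum-containing F12 medium, 10% FBS; benchmarks: tunicamycin 10 µg/mL and vehicle-only wells; read-out: percent activation relative to tunicamycin reference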
H9c2 protect: cardioprotection against H2O2-induced cell death, primary screen, uHTS, H9c2 cells, ATPLite luminescence; AID 588492, 2011; H9c2 cardiomyocytes, H2O2 injury protection, 2 h; actives 0.63% (n = 360,000); protection from H2O2 cell death, % at 20 µM;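 active = compounds giving at least 50% protection of heart cells from peroxide-induced death in the single-dose screen, raw or plate-pattern-corrected value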
CHOP inhibitor: inhibitors of CHOP promoter induction, primary screen, cell-based, unfolded protein response, luciferase reporter; CHO-K1 CHOP-promoter luciferase, tunicamycin-induced, 15-18 h; inhibition, % at 10 µM; actives 3.8% (n = 220,000);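 active = compounds that reduced the stress-induced luciferase reporter signal by more than about 70% of percent inhibition, limit read from the data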
CHOP UPR activ: activators of apoptotic CHOP UPR arm, primary screen, cell-based, CHO-CHOP luciferase reporter, luminescence, uHTS; actives 0.34% (n = 330,000); activation, % at 10 µM; UPR activation; percent of tunicamycin response over DMSO baseline;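 active = at 10 µM dose, activation of 40% or more, normalized to positive control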
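measured by = luciferase luminescence | assay system = CHO-CHOP cells, stable luciferase reporter of PERK-eIF2a-CHOP signalling | amount = 500 reporter cells seeded per well | timing = 6 h compound exposure at 37 °C after overnight seeding | controls = positive tunicamycin 10 µg/mL, negative DMSO alone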
XBP1 UPR conf: IRE1-XBP1 UPR arm activators, confirmation, cell-based, CHO-XBP1 luciferase reporter, luminescence, single concentration. activation, % at 20 µM. shares compounds with UPR XBP1 act. AID 485299, 2010. actives 63% (n = 1,000);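 active = reporter signal at least 30% of the positive control's activation in two or more of four replicate wells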
Each line names hits and unclear results; the compound was inactive in the other large screens (follow-up assays come after a bar, where shown). Only a selection was taken, and hits are over-represented in it overall.

COc1ccc(F)cc1-c1cc(NC(C)=O)c2ncc(-c3cccc(C(F)(F)F)c3)n2c1	none (no result: UPR XBP1 act, CHOP inhibitor, CHOP UPR activ)
Cc1cc(C)c(C#N)c(SCC(=O)N2CCCCC2)n1	UPR XBP1 act 34 | XBP1 UPR conf inactive
Cc1cc(C)c(C(O)c2ncc(-c3ccccc3F)[nH]2)c(C)c1 (stereo not given)	none (no result: UPR XBP1 act, CHOP inhibitor, CHOP UPR activ)
c1ccc(SSc2ccccc2)cc1	UPR XBP1 act 49 | XBP1 UPR conf inactive
O=C(Nc1nc2ccccc2s1)c1cc2c(s1)-c1ccccc1OC2	UPR XBP1 act 134 | XBP1 UPR conf 93
C[C@H]1CN([C@@H](C)CO)C(=O)Cc2cc(NC(=O)C3CC3)ccc2O[C@H]1CN(C)Cc1ccc(C(=O)O)cc1	none (no result: CHOP inhibitor)
CC(C)/C=C/C(=O)N1CCC(N2CCC(C(=O)NCC3CCCO3)CC2)CC1 (stereo not given)	none (no result: UPR XBP1 act, CHOP inhibitor, CHOP UPR activ)
COc1cccc(-c2cc(CNC(=O)[C@H]3O[C@@H](n4ccc(=O)[nH]c4=O)[C@H](O)[C@@H]3O)no2)c1	none (no result: UPR XBP1 act, CHOP inhibitor, CHOP UPR activ)
CCC1CCc2c(sc3nc(SCC(=O)NCc4ccco4)n(-c4ccccc4)c(=O)c23)C1 (stereo not given)	UPR XBP1 act 43 | XBP1 UPR conf 70
COc1ccc(-c2nc3c(c(=O)[nH]c(=O)n3Cc3ccccc3)n2C)cc1	none
Cc1nn(C)cc1C(=O)/C=C/c1ccc([N+](=O)[O-])cc1	none
O=C(NCc1ccc(F)cc1F)[C@@H]1CCCN1C(=O)[C@@H]1CCCN1C(=O)c1cccc2ccccc12	none (no result: UPR XBP1 act, H9c2 protect, CHOP inhibitor, CHOP UPR activ)
O=C(CCCOc1ccc(Cl)cc1Cl)NCCc1ccccn1	none (no result: CHOP inhibitor)
COc1cccc(N(C(=O)Cn2nnc(-c3ccc(F)cc3)n2)C(C(=O)NCC2CCCO2)c2ccc(Cl)cc2)c1 (stereo not given)	none
COc1ccccc1C(=O)Nc1ccccc1SC(=O)c1ccccc1OC	UPR XBP1 act 34 (no result: CHOP inhibitor) | XBP1 UPR conf inactive
COc1cc(/C=N/NC(N)=O)c(Br)cc1OCC(=O)Nc1ccccc1C	UPR XBP1 act 109 | XBP1 UPR conf 72
S=C(NCc1ccc(Cl)cc1)Nc1ccc(Cl)cc1Cl	none
CC(Oc1ccccc1Cl)C(=O)Nc1ccccc1C(=O)N1CCOCC1 (stereo not given)	UPR XBP1 act 32 (no result: CHOP inhibitor) | XBP1 UPR conf inactive
CCOc1cc(/C=N/N=C(/N)c2nonc2N)cc(Br)c1OCc1ccc(Cl)cc1	UPR XBP1 act 70 | XBP1 UPR conf 142
CCOc1cc(/C=N/NC(=O)Cn2nc([N+](=O)[O-])cc2C)cc(Br)c1OCc1ccccc1C	UPR XBP1 act 57 | XBP1 UPR conf 80
COc1ccccc1CCNC(=O)C1CCN(c2nnc(C)c3c(C)n(-c4ccc(C)cc4)nc23)CC1	UPR XBP1 act 114 (no result: CHOP inhibitor) | XBP1 UPR conf 139
Cc1ccc(C(C(=O)NCc2ccco2)N(C(=O)CNC(=O)c2cccs2)c2c(C)cc(C)cc2C)cc1 (stereo not given)	UPR XBP1 act 36, CHOP inhibitor 74 | XBP1 UPR conf 32
CCc1cc2cc3c(cc2nc1SCC(=O)Nc1nccs1)OCO3	UPR XBP1 act 57 | XBP1 UPR conf inactive
Cc1c(O)ccc(/C=N/Nc2nc(-c3cccnc3)nc3ccccc23)c1O	UPR XBP1 act 36 | XBP1 UPR conf inactive
O=c1[nH]c2cnn(-c3ccccc3)c2c(=O)n1O	none (no result: UPR XBP1 act, CHOP inhibitor, CHOP UPR activ)
O=C(NCC1CCCCC1)c1ccc2nc([C@@H]3O[C@H](CO)[C@H](O)[C@H](O)[C@H]3O)[nH]c2c1	none (no result: UPR XBP1 act, CHOP inhibitor, CHOP UPR activ)
CCOC(=O)c1cc(-c2ccccc2)sc1NC(=O)c1ccc(OC)cc1	UPR XBP1 act 151 (no result: iPSC survival up, H9c2 protect) | XBP1 UPR conf 118
CCOc1cccc2sc(N(CCCN(C)C)C(=O)c3ccc(S(=O)(=O)N4CCc5ccccc5C4)cc3)nc12	UPR XBP1 act 35 (no result: CHOP inhibitor) | XBP1 UPR conf inactive
COc1ccc(Oc2c(-c3ccc(O)cc3O)n[nH]c2C)cc1	none
CC1(C)CC(=O)C(C=Nc2ccc3cn[nH]c3c2)=C(O)C1	UPR XBP1 act 30 | XBP1 UPR conf inactive
CC1(C(=O)NS(=O)(=O)c2ccc(Cl)cc2)CCN1C(=O)Cc1ccccc1Cl (stereo not given)	none (no result: UPR XBP1 act, CHOP inhibitor, CHOP UPR activ)

High-throughput results deposited in PubChem by several laboratories.
